ChEMBL document CHEMBL1153637, “Identification and optimisation of a novel series of pyrimidine based cyclooxygenase-2 (COX-2) inhibitors. Utilisation of a biotransformation approach” (Bioorg Med Chem Lett, 2009)
The source made the active and inactive calls. The rule behind the calls is not given here.

Assays:
Homo sapiens = organism: Homo sapiens; test: Selectivity ratio of IC50 for human COX1 to IC50 for human COX2
Method in brief: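 Ratio of the COX-1 IC50 to the COX-2 IC50. Both IC50s are for inhibition of PGE2 production by COS cells stably expressing human COX-1 or human COX-2, after stimulation with arachidonic acid.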

[1] = biological target: T1, Prostaglandin G/H synthase 2 (Homo sapiens, UniProt P35354); test: Inhibition of human COX2 expressed in african green monkey COS cells assessed as inhibition of arachidonic acid-stimulated PGE2 production by enzyme immunoassay; type: cell-based
T1 sequence (P35354 whole entry): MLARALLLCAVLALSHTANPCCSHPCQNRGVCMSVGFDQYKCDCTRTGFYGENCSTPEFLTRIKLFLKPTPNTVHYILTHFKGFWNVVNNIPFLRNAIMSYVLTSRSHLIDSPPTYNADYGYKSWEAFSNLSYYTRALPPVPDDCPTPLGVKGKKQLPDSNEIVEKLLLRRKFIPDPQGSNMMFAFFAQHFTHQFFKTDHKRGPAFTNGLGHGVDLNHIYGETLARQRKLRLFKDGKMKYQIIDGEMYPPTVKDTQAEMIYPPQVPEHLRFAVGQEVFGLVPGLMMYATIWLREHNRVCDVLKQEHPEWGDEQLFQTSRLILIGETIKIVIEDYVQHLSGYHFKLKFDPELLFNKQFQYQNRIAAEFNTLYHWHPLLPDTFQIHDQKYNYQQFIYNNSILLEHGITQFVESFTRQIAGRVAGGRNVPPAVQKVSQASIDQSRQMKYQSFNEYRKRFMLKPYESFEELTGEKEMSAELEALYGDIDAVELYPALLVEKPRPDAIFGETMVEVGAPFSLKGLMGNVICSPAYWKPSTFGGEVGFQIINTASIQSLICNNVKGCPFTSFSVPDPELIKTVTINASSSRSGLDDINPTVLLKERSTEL

[2] = biological target: T2, Prostaglandin G/H synthase 1 (Homo sapiens, UniProt P23219); test: Inhibition of human COX1 expressed in african green monkey COS cells assessed as inhibition of arachidonic acid-stimulated PGE2 production by enzyme immunoassay; type: cell-based
T2 sequence (P23219 whole entry): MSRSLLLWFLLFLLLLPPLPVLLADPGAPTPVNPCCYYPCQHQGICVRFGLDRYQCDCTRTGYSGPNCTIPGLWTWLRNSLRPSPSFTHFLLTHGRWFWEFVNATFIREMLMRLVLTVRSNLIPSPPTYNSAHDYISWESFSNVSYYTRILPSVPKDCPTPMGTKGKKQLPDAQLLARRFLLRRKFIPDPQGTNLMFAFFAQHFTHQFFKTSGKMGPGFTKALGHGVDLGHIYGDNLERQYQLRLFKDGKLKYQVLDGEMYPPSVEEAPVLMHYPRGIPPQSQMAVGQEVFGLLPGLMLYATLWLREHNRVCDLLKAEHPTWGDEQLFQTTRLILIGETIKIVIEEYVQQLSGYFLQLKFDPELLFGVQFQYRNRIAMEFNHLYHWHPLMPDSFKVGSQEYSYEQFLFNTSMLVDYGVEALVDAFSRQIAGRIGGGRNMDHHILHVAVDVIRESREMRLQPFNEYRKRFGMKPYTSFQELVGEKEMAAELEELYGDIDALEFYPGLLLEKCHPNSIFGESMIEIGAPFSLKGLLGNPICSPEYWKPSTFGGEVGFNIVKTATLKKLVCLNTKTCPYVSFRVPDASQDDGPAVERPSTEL

[3] = biological target: T2, Prostaglandin G/H synthase 1; test: Inhibition of human COX1 expressed in african green monkey COS cells assessed as inhibition of arachidonic acid-stimulated PGE2 production upto 100 uM by enzyme immunoassay; type: cell-based
Method in brief: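 COS cells stably expressing human COX-1 were stimulated with arachidonic acid, and PGE2 production was measured. IC50 was taken as the concentration inhibiting PGE2 output.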

Rattus norvegicus = organism: Rattus norvegicus; test: Antiinflammatory activity in Freund's complete adjuvant-induced rat inflammatory pain model assessed as change in weight bearing ability on inflamed paw pretreated 1 hr before and measured 6 hrs after FCA challenge; type: functional

Row | Ratio IC50 (Homo sapiens) | IC50 [1] | IC50 [2] | Activity [3] | Compound | ED50 (Rattus norvegicus)
1 | 51 | 85 nM | 4.34 µM |  | CN(c1ccccc1)c1ncc(-c2ccc(S(C)(=O)=O)cc2)c(-c2ccc(F)cc2)n1 | 
2 |  | > 7200 nM | > 100 µM |  | CS(=O)(=O)c1ccc(-c2cnc(Sc3ccccc3)nc2-c2ccc(F)cc2)cc1 | 
3 |  | > 4640 nM | > 100 µM |  | CS(=O)(=O)c1ccc(-c2cnc(Oc3ccccc3)nc2-c2ccc(F)cc2)cc1 | 
4 |  | 57 nM |  | inactive | CS(=O)(=O)c1ccc(-c2cnc(C(O)c3ccccc3)nc2-c2ccc(F)cc2)cc1 (configuration not stated) | 1.6 mg/kg
5 | 284 | 23 nM | 6.54 µM |  | Cn1cccc1Cc1ncc(-c2ccc(S(C)(=O)=O)cc2)c(-c2ccc(F)cc2)n1 | 
6 | > 16 | 6320 nM | > 100 µM |  | CS(=O)(=O)c1ccc(-c2cnc(Cc3ccccn3)nc2-c2ccc(F)cc2)cc1 | 
7 | > 361 | 277 nM | > 100 µM |  | CS(=O)(=O)c1ccc(-c2cnc(Cc3ccc(F)cc3)nc2-c2ccc(F)cc2)cc1 | 
8 | > 457 | 114 nM | > 52.1 µM |  | CS(=O)(=O)c1ccc(-c2cnc(Cc3ccc(F)cc3F)nc2-c2ccc(F)cc2)cc1 | 
9 | 5.6 | 5260 nM | 29.4 µM |  | CS(=O)(=O)c1ccc(-c2cnc(CCc3ccccc3)nc2-c2ccc(F)cc2)cc1 | 
10 | > 326 | 104 nM | > 34 µM |  | CS(=O)(=O)c1ccc(-c2cnc(Cc3ccccc3)nc2-c2ccc(F)cc2)cc1 | 
11 | > 1780 | 56 nM | > 100 µM |  | CS(=O)(=O)c1ccc(-c2cnc(Nc3ccccc3)nc2-c2ccc(F)cc2)cc1 | 
12 | 8.8 | 1140 nM | 10 µM |  | CC(C)c1ncc(-c2ccc(S(C)(=O)=O)cc2)c(-c2ccc(F)cc2)n1 | 

Row | Compound | Ratio IC50 (Homo sapiens) | IC50 [1] | IC50 [2] | Activity [3] | ED50 (Rattus norvegicus)
13 | CS(=O)(=O)c1ccc(-c2cnc(Cc3ccccc3)[n+]([O-])c2-c2ccc(F)cc2)cc1 |  | 717 nM |  |  | 
14 | CS(=O)(=O)c1ccc(-c2cnc(Cc3ccccc3O)nc2-c2ccc(F)cc2)cc1 |  | 43 nM |  |  | 
15 | CS(=O)(=O)c1ccc(-c2cnc(NCc3ccccc3)nc2-c2ccc(F)cc2)cc1 | > 145 | 686 nM | > 100 µM |  | 
16 | CS(=O)(=O)c1ccc(-c2cnc(CC3CCCCC3)nc2-c2ccc(F)cc2)cc1 | 247 | 12 nM | 2.97 µM |  | 
